Each block holds one compound with its values, some of them ahead of it. Activity calls are given as the source filed them. No cut-off for these calls is given here.
Experiments:
Mus musculus [1] = test: Toxicity in nude BALB/c mouse xenografted with FU-resistant human HCT8 cells assessed as abnormal color changes in lung at 17.8 to 35.7 umol/kg administered as via oral gavage daily for 21 days; type: organism-based, HCT-8; settings: in vivo, 504 h
Outline: (§1)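 Male BALB/c nude mice aged 6-8 weeks, implanted s.c. in the right flank with HCT-8/5-FU cells (2 × 10^6). Once tumors reached 180-200 mm3 (days 9-11), randomized to daily gavage for 21 days in cremophor-EL/DMSO/PBS (1:1:8), 0.2 mL. At the end, liver, kidney, lung and heart checked for size, colour and weight. n = 8 per group.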

[2] = (§2) Antiproliferative activity against human HCT8 cells assessed as inhibition of cell proliferation at 1 uM after 72 hrs by MTT assay; type: functional; settings: HCT-8, 72 h, read-out: GI
Outline: (§3)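 Cells grown in DMEM with 10% FBS and exposed to compound at 1 µM for 72 h. Proliferation measured by MTT at 570 nm and expressed as % inhibition versus untreated cells. Mean ± SD of three independent experiments.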

HCT-8 [3] = test: Inhibition of MRP1 protein expression in FU-resistant human HCT8 cells at 0.25 to 1 uM incubated for 24 hrs by Western blotting method; type: functional, cell-based
Outline: (§4)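 Cells (1 x 10^6) grown 24 h in 6 cm dishes, then exposed in duplicate for 24 h to 0.25, 0.5 or 1 µM compound, with or without PTIO. Lysates (20 µg/lane) were run on 7.5% SDS-PAGE, blotted to PVDF and blocked in 5% milk. HRP secondaries with ECL detection; bands quantified by densitometry against β-actin or GAPDH. Three separate experiments, mean ± SD.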

HCT-8 [4] = test: Induction of nitric oxide release in human HCT8 cells at 100 uM incubated for 150 mins by Griess assay; type: functional, cell-based
Outline: (§5)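 Cells (1 × 10^6/well) treated in triplicate with compound at 100 µM for 150 min. Lysates mixed with Griess reagent for 10 min at 37 °C and read at 540 nm. Nitrite quantified from a sodium nitrite standard curve; 0.4% DMSO-treated cells served as background. Mean ± SD of three experiments.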

HCT-8 [5] = test: Inhibition of BCRP protein expression in FU-resistant human HCT8 cells at 1 uM in presence of NO scavenger carboxy-PTIO incubated for 24 hrs by Western blotting method; type: functional, cell-based; outline: as §4
Mus musculus [6] = test: Toxicity in ICR mouse assessed as abnormality in eating behavior at 0.60 x 10^3 to 2.38 x 10^3 umol/kg administered as single dose via oral gavage measured up to 14 days post treatment; type: organism-based; settings: in vivo, 336 h
Outline: (§6)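 Adult ICR mice of either sex were randomised and given a single oral gavage dose of 500, 1000, 1500 or 2000 mg/kg in cremophor-EL/DMSO/PBS (1:1:8). Survival, behaviour, water and food intake, body weight and activity were monitored for up to 14 days. Body weights were taken on days 0, 7 and 14.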

[7] = molecular target: RAC-alpha serine/threonine-protein kinase (Homo sapiens) (UniProt P31749); test: Inhibition of AKT protein phosphorylation in FU-resistant human HCT8 cells at 0.25 to 1 uM incubated for 24 hrs by Western blotting method; type: cell-based; settings: HCT-8; outline: as §4
CCD-841CoN = test: Induction of nitric oxide release in human CCD-841-CoN cells at 100 uM incubated for 150 mins by Griess assay; type: functional, cell-based; outline: as §5
Mus musculus [8] = test: Toxicity in nude BALB/c mouse xenografted with FU-resistant human HCT8 cells assessed as body weight level at 35.7 umol/kg administered as via oral gavage daily for 21 days (reference value: 21.1 +/- 1.5 g); type: organism-based, HCT-8; settings: in vivo, 504 h
Outline: (§7)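 Male BALB/c nude mice, 6-8 weeks old, inoculated s.c. in right flank with HCT-8/5-FU cells (2 × 10^6/mouse). Once tumors reached 180-200 mm3 (9-11 days post-implantation), mice were randomized and dosed by gavage daily for 21 consecutive days in cremophor-EL/DMSO/PBS (1:1:8) (vehicle alone 0.2 mL). Body weights recorded on day 1 and day 21. Organ size, color and weights were inspected for liver, kidney, lung and heart. n = 8 per group; mean ± SD.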

HCT-8 [9] = test: Inhibition of BCRP protein expression in FU-resistant human HCT8 cells at 0.25 to 1 uM incubated for 24 hrs by Western blotting method; type: functional, cell-based; outline: as §4
Mus musculus [10] = test: Toxicity in nude BALB/c mouse xenografted with FU-resistant human HCT8 cells assessed as abnormal weight changes in kidney at 17.8 to 35.7 umol/kg administered as via oral gavage daily for 21 days; type: organism-based, HCT-8; settings: in vivo, 504 h; outline: as §1
HCT-8 [11] = test: Induction of apoptosis in 5-FU resistant human HCT8 cells incubated for 24 hrs by FITC-Annexin-V and propidium iodide staining based flow cytometry; type: functional, cell-based
Mus musculus [12] = test: Toxicity in nude BALB/c mouse xenografted with FU-resistant human HCT8 cells assessed as abnormal size changes in heart at 17.8 to 35.7 umol/kg administered as via oral gavage daily for 21 days; type: organism-based, HCT-8; settings: in vivo, 504 h; outline: as §1
HCT-8 [13] = test: Inhibition of P-gp protein expression in FU-resistant human HCT8 cells at 0.25 to 1 uM incubated for 24 hrs by Western blotting method; type: functional, cell-based; outline: as §4
Mus musculus [14] = test: Toxicity in ICR mouse assessed as general activity changes at 0.60 x 10^3 to 2.38 x 10^3 umol/kg administered as single dose via oral gavage measured up to 14 days post treatment; type: organism-based; settings: in vivo, 336 h; outline: as §6
HCT-8 [15] = test: as §2; type: functional; outline: as §3
Mus musculus [16] = test: Toxicity in nude BALB/c mouse xenografted with FU-resistant human HCT8 cells assessed as abnormal size changes in kidney at 59.4 umol/kg administered as via oral gavage daily for 21 days; type: organism-based, HCT-8; settings: in vivo, 504 h; outline: as §1
[17] = molecular target: Multidrug resistance-associated protein 1 (Homo sapiens, UniProt P33527); test: Induction of nitrosylation of MRP1 protein in FU-resistant human HCT8 cells at 1 uM incubated for 24 hrs by Western blotting method; type: cell-based; settings: hct-8, 24 h
Outline: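 HCT-8/5-FU cells (1 × 10^6) treated in duplicate for 24 h with 0.25, 0.5 or 1 µM test compound or 1 µM reference, with or without PTIO. Lysates immunoprecipitated overnight at 4 °C with anti-nitrotyrosine antibody on protein G beads. Eluates blotted with specific anti-Pgp, anti-MRP1 or anti-BCRP antibodies and quantified by densitometry. Mean ± SD of three experiments.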

Mus musculus [18] = test: Toxicity in nude BALB/c mouse xenografted with FU-resistant human HCT8 cells assessed as body weight level at 59.4 umol/kg administered as via oral gavage daily for 21 days (reference value: 20.8 +/- 2.2 g); type: organism-based, HCT-8; settings: in vivo, 504 h; outline: as §7
[19] = molecular target: RAC-alpha serine/threonine-protein kinase (Homo sapiens) (UniProt P31749); test: Inhibition of AKT protein phosphorylation in FU-resistant human HCT8 cells at 1 uM incubated for 24 hrs by Western blotting method; type: cell-based; settings: HCT-8; outline: as §4
HCT-8 [20] = test: Inhibition of ERK protein phosphorylation in human HCT8 cells at 1 uM incubated for 24 hrs by Western blotting method; type: cell-based; outline: as §4
HCT-8 [21] = test: Inhibition of MRP1 protein expression in FU-resistant human HCT8 cells at 1 uM incubated for 24 hrs by Western blotting method; type: functional, cell-based; outline: as §4
Mus musculus [22] = test: Toxicity in nude BALB/c mouse xenografted with FU-resistant human HCT8 cells assessed as abnormal size changes in liver at 59.4 umol/kg administered as via oral gavage daily for 21 days; type: organism-based, HCT-8; settings: in vivo, 504 h; outline: as §1
HCT-8 [23] = test: Inhibition of HIF-1alpha protein expression in human HCT8 cells at 1 uM incubated for 24 hrs by Western blotting method; type: functional, cell-based; outline: as §4

RAC-alpha serine/threonine-protein kinase (Homo sapiens), sequence (P31749 whole entry): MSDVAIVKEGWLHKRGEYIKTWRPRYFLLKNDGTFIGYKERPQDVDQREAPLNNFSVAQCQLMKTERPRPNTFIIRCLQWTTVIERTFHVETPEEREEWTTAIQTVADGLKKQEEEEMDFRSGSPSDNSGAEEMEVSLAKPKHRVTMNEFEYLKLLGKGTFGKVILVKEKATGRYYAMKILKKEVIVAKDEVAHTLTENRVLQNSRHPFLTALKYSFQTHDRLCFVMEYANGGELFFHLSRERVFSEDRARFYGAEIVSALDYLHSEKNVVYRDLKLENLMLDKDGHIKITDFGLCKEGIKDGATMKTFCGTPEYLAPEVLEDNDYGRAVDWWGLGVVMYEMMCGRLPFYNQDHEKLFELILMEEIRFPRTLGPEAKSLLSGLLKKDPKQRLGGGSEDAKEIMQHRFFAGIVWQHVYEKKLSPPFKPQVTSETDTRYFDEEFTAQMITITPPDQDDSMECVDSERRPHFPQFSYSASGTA
Multidrug resistance-associated protein 1, sequence (P33527 whole entry): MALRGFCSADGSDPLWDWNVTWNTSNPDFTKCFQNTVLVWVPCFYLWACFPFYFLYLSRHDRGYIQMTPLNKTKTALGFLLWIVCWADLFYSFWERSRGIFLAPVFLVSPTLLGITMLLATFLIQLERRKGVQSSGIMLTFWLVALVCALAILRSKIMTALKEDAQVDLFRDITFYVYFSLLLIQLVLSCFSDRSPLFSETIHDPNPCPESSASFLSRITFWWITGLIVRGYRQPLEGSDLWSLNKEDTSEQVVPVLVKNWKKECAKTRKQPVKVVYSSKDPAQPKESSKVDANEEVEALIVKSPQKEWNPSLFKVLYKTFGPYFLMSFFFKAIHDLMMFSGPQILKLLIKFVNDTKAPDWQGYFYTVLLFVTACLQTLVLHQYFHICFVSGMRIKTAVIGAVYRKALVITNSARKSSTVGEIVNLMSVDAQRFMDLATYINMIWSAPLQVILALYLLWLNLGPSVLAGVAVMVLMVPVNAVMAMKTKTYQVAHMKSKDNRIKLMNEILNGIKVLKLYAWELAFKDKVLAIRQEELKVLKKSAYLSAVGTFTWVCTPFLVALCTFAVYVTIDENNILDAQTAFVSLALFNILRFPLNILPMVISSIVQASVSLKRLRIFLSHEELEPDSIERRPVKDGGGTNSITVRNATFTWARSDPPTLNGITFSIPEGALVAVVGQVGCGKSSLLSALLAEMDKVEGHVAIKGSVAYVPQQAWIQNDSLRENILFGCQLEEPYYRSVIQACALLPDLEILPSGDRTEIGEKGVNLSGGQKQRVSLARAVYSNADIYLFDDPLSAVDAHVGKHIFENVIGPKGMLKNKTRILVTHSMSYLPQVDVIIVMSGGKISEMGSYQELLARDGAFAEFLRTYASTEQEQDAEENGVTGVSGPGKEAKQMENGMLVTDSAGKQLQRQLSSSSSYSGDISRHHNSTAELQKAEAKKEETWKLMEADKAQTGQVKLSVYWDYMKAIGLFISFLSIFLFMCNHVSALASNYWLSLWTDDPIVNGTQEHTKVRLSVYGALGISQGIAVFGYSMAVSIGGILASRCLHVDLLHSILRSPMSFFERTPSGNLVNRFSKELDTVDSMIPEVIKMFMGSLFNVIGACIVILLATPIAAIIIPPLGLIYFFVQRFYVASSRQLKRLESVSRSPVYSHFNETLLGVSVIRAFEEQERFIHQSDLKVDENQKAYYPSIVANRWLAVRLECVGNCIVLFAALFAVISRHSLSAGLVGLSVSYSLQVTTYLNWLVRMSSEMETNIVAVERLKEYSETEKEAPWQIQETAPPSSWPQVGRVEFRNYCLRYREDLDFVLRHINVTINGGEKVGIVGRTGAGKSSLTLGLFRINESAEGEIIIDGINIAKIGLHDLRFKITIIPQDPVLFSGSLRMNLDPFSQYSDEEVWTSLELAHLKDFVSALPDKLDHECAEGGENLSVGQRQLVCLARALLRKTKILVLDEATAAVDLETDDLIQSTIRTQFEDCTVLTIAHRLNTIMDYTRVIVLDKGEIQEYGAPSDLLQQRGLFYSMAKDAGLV

SMILES: CC1(C)CC[C@]2(C(=O)NCC(=O)OCC#CCOc3no[n+]([O-])c3S(=O)(=O)c3ccccc3)CC[C@]3(C)[C@H](C(=O)C=C4[C@@]5(C)C=C(C#N)C(=O)C(C)(C)[C@@H]5CC[C@]43C)[C@@H]2C1
Activity (Mus musculus [1]): Non-toxic
inhibition of growth at 1 µM [2]: > 90%
inhibition (HCT-8 [3]): Dose-dependent effect
Activity (HCT-8 [4]): Active
inhibition (HCT-8 [5]): inactive
Activity (Mus musculus [6]): Non-toxic
inhibition [7]: Dose-dependent effect
Activity (CCD-841CoN): inactive
Activity (Mus musculus [8]): 16.7 g
inhibition (HCT-8 [9]): Dose-dependent effect
Activity (Mus musculus [10]): Non-toxic
Activity (HCT-8 [11]): Dose-dependent effect
Activity (Mus musculus [12]): Non-toxic
inhibition (HCT-8 [13]): Dose-dependent effect
Activity (Mus musculus [14]): Non-toxic

Activity [17]: Not Active
inhibition [19]: Active
SMILES: COC(=O)[C@]12CCC(C)(C)C[C@H]1[C@H]1C(=O)C=C3[C@@]4(C)C=C(C#N)C(=O)C(C)(C)[C@@H]4CC[C@@]3(C)[C@]1(C)CC2 [BARDOXOLONE METHYL]
growth inhibition (GI) (HCT-8 [15]): Active
Activity (Mus musculus [16]): Non-toxic
Activity (Mus musculus [18]): 16.7 g
inhibition (HCT-8 [20]): Active
inhibition (HCT-8 [21]): inactive
Activity (Mus musculus [22]): Non-toxic
inhibition (HCT-8 [23]): Active
